Laboratory results published in ChEMBL document CHEMBL1156019, “Synthesis and small-animal positron emission tomography evaluation of [11C]-elacridar as a radiotracer to assess the distribution of P-glycoprotein at the blood-brain barrier” (J Med Chem, 2009).

Columns and labels:
Brain [1] = assay: Biodistribution in wild type mouse brain assessed per gram of tissue, iv after 18 mins; settings: in vivo, 0.3 h
[2] = Ratio of drug level in wild type mouse brain to naive rat brain; type: ADME, tissue-based; settings: in vivo
Method in brief: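 Whole-brain %ID/g at 18 min after i.v. [11C]-1, from dynamic PET. Wild-type female FVB mice received 42±6 MBq via tail vein. Naive rats (baseline scan, before any unlabeled compound) received 118±40 MBq via femoral vein catheter. Both groups under isoflurane; n=3 each.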

Brain [3] = assay: Biodistribution in Bcrp1 knockout mouse brain assessed per gram of tissue, iv after 18 mins; settings: in vivo, 0.3 h
Brain [4] = assay: Biodistribution in naive rat brain assessed per gram of tissue at 118 +/- 40 MBq, iv after 18 mins by positron emission tomography; type: ADME, organism-based; settings: in vivo, 0.3 h
Method in brief: (§1)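 Naïve rats under 1.5-2% isoflurane with femoral artery and vein catheters; [11C]-tracer 118±40 MBq i.v. bolus over ~30 s; dynamic microPET. Scan 1: unlabeled compound 5 mg/kg i.v. at 60 min, then 90 min more acquisition; scan 2 given 2 h after unlabeled dose. Whole-brain TACs as %ID/g; arterial blood sampled serially and gamma counted. n=3, mean ± SD.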

Brain [5] = assay: Ratio of drug level in Mdr1a/b knockout mouse brain to wild type mouse brain; type: ADME, tissue-based; settings: in vivo
Method in brief: (§2)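 Wild-type FVB, Mdr1a/b(-/-) and Bcrp1(-/-) female mice (25-30 g), isoflurane-anesthetized and kept warm. [11C]-1 42±6 MBq i.v. bolus via tail vein, with a 60-min dynamic microPET scan started at injection. Whole-brain %ID/g read from time-activity curves at 18 min; knockout/wild-type ratios taken at 18 min; n=3; two-tailed unpaired t-test.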

Blood [6] = assay: Biodistribution in Mdr1a/b knockout mouse blood assessed per gram of tissue at 42 +/- 6 MBq, iv after 20 mins by gamma counting; settings: in vivo
Brain [7] = assay: Ratio of drug level in Bcrp1 knockout mouse brain to wild type mouse brain; type: ADME, tissue-based; settings: in vivo
Method in brief: as §2

Blood [8] = assay: Biodistribution in Bcrp1 knockout mouse blood assessed per gram of tissue at 42 +/- 6 MBq, iv after 20 mins by gamma counting; settings: in vivo
Brain [9] = assay: Biodistribution in Mdr1a/b knockout mouse brain assessed per gram of tissue, iv after 18 mins; settings: in vivo, 0.3 h
Brain [10] = assay: Biodistribution in naive rat brain assessed per gram of tissue at 118 +/- 40 MBq, iv after 0.6 mins by positron emission tomography; type: ADME, organism-based; settings: in vivo, 0.01 h
Method in brief: as §1

Blood [11] = assay: Biodistribution in naive rat blood assessed per gram of tissue at 118 +/- 40 MBq, iv after 20 mins by gamma counting; type: ADME, organism-based; settings: in vivo
Method in brief: as §1

Blood [12] = assay: Biodistribution in wild type mouse blood assessed per gram of tissue at 42 +/- 6 MBq, iv after 20 mins by gamma counting; settings: in vivo
Caco-2 = assay: Ratio of permeability from basolateral to apical side over apical to basolateral side in human Caco-2 cells
[13] = Inhibition of P-gp-mediated [3H]daunorubicin transport in Wistar rat hepatocytes by scintillation counting; type: cell-based; settings: hepatocyte
Brain [14] = assay: Ratio of drug level in naive rat brain at 118 +/- 40 MBq, iv administered 2 hrs after unlabeled elacridar infusion to drug level in naive rat brain at 118 +/- 40 MBq, iv administered before unlabeled elacridar infusion; type: ADME, organism-based; settings: in vivo
Method in brief: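 Naive rats under isoflurane with femoral artery and vein catheters; n=3. Scan 1: [11C]-1 118±40 MBq i.v. bolus over about 30 s, then dynamic PET. At 60 min, unlabeled 1 (5 mg/kg) i.v. over about 20 s, then 90 min more imaging. Scan 2 run 2 h after unlabeled dose. Whole-brain %ID/g at 18 min compared as scan 2/scan 1; two-tailed paired t-test.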

Brain [15] = assay: Biodistribution in naive rat brain assessed per gram of tissue at 118 +/- 40 MBq, iv after 130 mins by positron emission tomography; type: ADME, organism-based; settings: in vivo
Method in brief: as §1

Brain [16] = assay: Biodistribution in naive rat brain assessed per gram of tissue at 118 +/- 40 MBq, iv administered 2 hrs after unlabeled elacridar infusion measured after 18 mins by positron emission tomography; type: ADME, organism-based; settings: in vivo, 0.3 h
Method in brief: as §1

Rattus norvegicus = species: Rattus norvegicus; settings: Sprague-Dawley, 10 M
Brain [17] = assay: Biodistribution of rat brain at 20 MBq, iv after 30 mins post-injection in presence of cyclosporine A treated before compound infusion relative to basal level; type: ADME, organism-based; settings: in vivo, 0.5 h

COc1cc2c(cc1OC)CN(CCc1ccc(NC(=O)c3cccc4c(=O)c5cccc(O[11CH3])c5[nH]c34)cc1)CC2 gave a Drug uptake (Brain [1]) of 0.72 %ID, a Ratio [2] of 10 and a Drug uptake (Brain [3]) of 0.9 %ID. For the same compound, the Drug uptake (Brain [4]) was 0.07 %ID, the Ratio (Brain [5]) was 2.5 and the Drug uptake (Blood [6]) was 0.64 %ID. The Ratio (Brain [7]) was 1.3, the Drug uptake (Blood [8]) was 0.89 %ID and the Drug uptake (Brain [9]) was 1.8 %ID. It also gave a Drug uptake (Brain [10]) of 0.23 %ID, a Drug uptake (Blood [11]) of 0.02 %ID and a Drug uptake (Blood [12]) of 0.97 %ID.
In the case of COc1cc2c(cc1OC)CN(CCc1ccc(NC(=O)c3cccc4c(=O)c5cccc(OC)c5[nH]c34)cc1)CC2, the Ratio (Caco-2) is reported as less than 2, the Ki [13] is reported as 35 nM and the Ratio (Brain [14]) is reported as 5.4. For the same compound, the Drug uptake (Brain [15]) was 0.28 %ID, the Drug uptake (Brain [16]) was 0.4 %ID and the inhibition (Rattus norvegicus) was 63%.
For [11CH3]OC(=O)c1cnc2n1CCc1ccccc1C2=C1CCN(CCc2ccc(OCc3ccc4ccccc4n3)cc2)CC1, the “fold change (FC)” value (Brain [17]) was 6.
